This is an account of results in ChEMBL document CHEMBL1140211, “The role of molecular modeling in the design of analogues of the fungicidal natural products crocacins A and D” (Bioorg Med Chem, 2008).

Activity calls are given as the source filed them. No cut-off for these calls is given here.

A short description of assay [1]: (§1) Inhibition of cytochrome bc1 complex in bovine heart mitochondria by NADH oxidase assay. On the set-up: species or system Bos taurus. An outline of the steps: (§2)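 Microtitre-plate assay with beef heart mitochondria at a final 68.8 μg/ml in pH 8.0 phosphate buffer. Compounds were diluted in DMSO (2% final) from a top final concentration of 20 ppm. Plates were preincubated 15 min at room temperature, then NADH was added in pH 8.0 phosphate buffer to a final 200 ppm.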

The subject of assay [2] is Plasmopara viticola. Put plainly: Inhibition of Plasmopara viticola cytochrome bc1 complex inoculated in vine plant assessed as lowest drug concentration required to control 100% disease applied to leaf 1 hr prior inoculation measured after 6 to 9 days. An outline of the steps:
(§3)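 Spray solutions were made up in reverse osmosis water immediately before use, with Tween 20 at 0.05% by volume final to improve deposit retention. Concentrations tested were 100, 50, 25, 10, 5 and 1 ppm. The breakpoint is the lowest of these six concentrations giving 100% disease control, converted to molar units. Azoxystrobin served as the standard.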

Assay [3] concerns Blumeria graminis f. sp. tritici. Put plainly: Inhibition of Blumeria graminis f. sp. Tritici cytochrome bc1 complex inoculated in wheat plant assessed as lowest drug concentration required to control 100% disease applied to leaf 1 hr prior inoculation measured after 6 to 9 days. An outline of the steps: as §3
Assay [4] deals with Mycosphaerella graminicola. Kind of assay: Inhibition of Mycosphaerella graminicola cytochrome bc1 complex inoculated in wheat plant assessed as lowest drug concentration required to control 100% disease applied to leaf 1 hr prior inoculation measured after 6 to 9 days. An outline of the steps:
as §3

Assay [5] has as its system Puccinia triticina. Kind of assay: Inhibition of Puccinia triticina cytochrome bc1 complex inoculated in wheat plant assessed as lowest drug concentration required to control 100% disease applied to leaf 1 hr prior inoculation measured after 6 to 9 days. An outline of the steps:
as §3

In assay [6] the test system is Phytophthora infestans. Put plainly: Inhibition of Phytophthora infestans cytochrome bc1 complex inoculated in tomato plant assessed as lowest drug concentration required to control 100% disease applied to leaf 1 hr prior inoculation measured after 6 to 9 days. An outline of the steps: as §3
The species entered for assay [7] is Bos taurus. The description is as §1. An outline of the steps: as §2

`COC(=O)CNC(=O)/C=C\C/C=C\NC(=O)/C=C(C)/C=C/[C@H](C)[C@H](OC)[C@H](C)[C@H](/C=C/c1ccccc1)OC` [CROCACIN A]: it took 56 nM to reach half-maximal inhibition in assay [1] (IC50). Also, the Activity in assay [2] was 45 µM; in assay [3] it was above 180 µM; in assay [4] it was above 180 µM; in assay [5], 45 µM; in assay [6], above 180 µM.
In turn, `CCc1ccc(Oc2ccc(Cn3c(=O)oc4ccc(OCC(=O)OC)cc43)cc2)cc1` registered an IC50 in assay [1] of 140 nM.
The same measure, in the same setting: next, `CCc1ccc(Oc2ccc(C(=O)NCCCCC(=O)NCC(=O)OC)cc2)cc1`: 400 nM.
The compound `CO/C=C(/C(=O)OC)c1ccccc1Oc1cc(Oc2ccccc2C#N)ncn1` [AZOXYSTROBIN] displayed an IC50 in assay [1] of 120 nM. The Activity in assay [2], in assay [3], in assay [4], in assay [5] and in assay [6] was below 1.8 µM throughout.
With `COC(=O)CNC(=O)CCC/C=C\NC(=O)c1ccc(Cc2ccc(Br)cc2)cc1`, the midpoint of inhibition in assay [1], the IC50, lay at 17 nM. Moreover, the Activity in assay [2] came to 10 µM.
Regarding `C/C=C(C)/C=C/C=C/[C@H](OC)[C@@H](C)[C@@H](OC)[C@@H](C)CCc1oc2c(O)c(OC)cc(OC)c2c(=O)c1C` [STIGMATELLIN], in assay [1], the IC50 was 81 nM. Besides, the Activity in assay [2] is 180 µM; in assay [3] it was above 180 µM; in assay [4], above 180 µM; in assay [5], above 180 µM; in assay [6], above 180 µM.
As for `CCc1ccc(Cc2ccc(Cn3c(=O)oc4ccc(OCC(=O)OC)cc43)cc2)cc1`, the IC50 in assay [1] turned out to be 45 nM.
Compound `CCc1ccc(Oc2ccc(C(=O)N[C@H]3C[C@H]3CCC(=O)NCC(=O)OC)cc2)cc1` registered an IC50 in assay [1] of 900 nM.
As for `CCc1ccc(Cc2ccc(Cn3c(=O)oc4ccc(NCC(=O)OC)cc43)cc2)cc1`, the result in assay [7] was inactive.
Regarding `CCOc1ccc(Cc2ccc(C(=O)N/C=C\CCCC(=O)NCC(=O)OC)cc2)cc1`, the IC50 in assay [1] is 9 nM. In addition, the Activity in assay [2] stood at 25 µM.
`CCCCCCOc1ccc(C(=O)N/C=C\CCCC(=O)NCC(=O)OC)cc1`: the midpoint of inhibition in assay [1], the IC50, lay at 21 nM. Besides, in assay [2], the Activity was above 100 µM.
`COC(=O)COc1ccc2oc(=O)n(Cc3ccc(Cc4ccc(I)cc4)cc3)c2c1` came in with an IC50 in assay [1] of 75 nM.
Compound `CCc1ccc(Oc2ccc(C(=O)NCCOCC(=O)NCC(=O)OC)cc2)cc1` had an IC50 in assay [1] of 230 nM.
As to `COC(=O)CNC(=O)CCCc1ccccc1NC(=O)CCCCCCCCCc1ccccc1`, the result in assay [7] was inactive.
On to `COC(=O)CNC(=O)CCC/C=C\NC(=O)c1ccc(Cc2ccc(I)cc2)cc1`, for which the IC50 in assay [1] was 18 nM.
For the compound `CCCCCCCCCCCCC(=O)N/C=C\CCCC(=O)NCC(=O)OC`, the IC50 in assay [1] turned out to be 24 nM. In addition, in assay [2], the Activity is above 100 µM.
`CCc1ccc(Cc2ccc(C(=O)N/C=C\CCCC(=O)NCC(=O)OC)cc2)cc1` returned an IC50 in assay [1] of 16 nM.
In assay [1], `COC(=O)CNC(=O)CCC/C=C\NC(=O)/C=C(C)/C=C/[C@H](C)[C@H](OC)[C@H](C)[C@H](/C=C/c1ccccc1)OC` [CROCACIN D] yielded an IC50 of 36 nM. Besides, the Activity in assay [2] is 25 µM; in assay [3], above 180 µM; in assay [4], 45 µM; in assay [5], 9 µM; in assay [6], 45 µM.
